For orientation: Ki means a dissociation constant, usually derived from enzyme kinetics or from competition with a known ligand.

Results on three molecules are retold here after ChEMBL document CHEMBL1124703, “Analogues of carbamyl aspartate as inhibitors of dihydroorotase: preparation of boronic acid transition-state analogues and a zinc chelator carbamylhomocysteine” (J Med Chem, 1990).

In assay [1] the target is Multifunctional protein CAD (Homo sapiens, UniProt P27708). Kind of assay: Inhibitory activity against Dihydroorotase (DHO) at pH 6.0. The arrangement: species or system Cricetulus griseus.
Sequence of Multifunctional protein CAD (P27708 whole entry): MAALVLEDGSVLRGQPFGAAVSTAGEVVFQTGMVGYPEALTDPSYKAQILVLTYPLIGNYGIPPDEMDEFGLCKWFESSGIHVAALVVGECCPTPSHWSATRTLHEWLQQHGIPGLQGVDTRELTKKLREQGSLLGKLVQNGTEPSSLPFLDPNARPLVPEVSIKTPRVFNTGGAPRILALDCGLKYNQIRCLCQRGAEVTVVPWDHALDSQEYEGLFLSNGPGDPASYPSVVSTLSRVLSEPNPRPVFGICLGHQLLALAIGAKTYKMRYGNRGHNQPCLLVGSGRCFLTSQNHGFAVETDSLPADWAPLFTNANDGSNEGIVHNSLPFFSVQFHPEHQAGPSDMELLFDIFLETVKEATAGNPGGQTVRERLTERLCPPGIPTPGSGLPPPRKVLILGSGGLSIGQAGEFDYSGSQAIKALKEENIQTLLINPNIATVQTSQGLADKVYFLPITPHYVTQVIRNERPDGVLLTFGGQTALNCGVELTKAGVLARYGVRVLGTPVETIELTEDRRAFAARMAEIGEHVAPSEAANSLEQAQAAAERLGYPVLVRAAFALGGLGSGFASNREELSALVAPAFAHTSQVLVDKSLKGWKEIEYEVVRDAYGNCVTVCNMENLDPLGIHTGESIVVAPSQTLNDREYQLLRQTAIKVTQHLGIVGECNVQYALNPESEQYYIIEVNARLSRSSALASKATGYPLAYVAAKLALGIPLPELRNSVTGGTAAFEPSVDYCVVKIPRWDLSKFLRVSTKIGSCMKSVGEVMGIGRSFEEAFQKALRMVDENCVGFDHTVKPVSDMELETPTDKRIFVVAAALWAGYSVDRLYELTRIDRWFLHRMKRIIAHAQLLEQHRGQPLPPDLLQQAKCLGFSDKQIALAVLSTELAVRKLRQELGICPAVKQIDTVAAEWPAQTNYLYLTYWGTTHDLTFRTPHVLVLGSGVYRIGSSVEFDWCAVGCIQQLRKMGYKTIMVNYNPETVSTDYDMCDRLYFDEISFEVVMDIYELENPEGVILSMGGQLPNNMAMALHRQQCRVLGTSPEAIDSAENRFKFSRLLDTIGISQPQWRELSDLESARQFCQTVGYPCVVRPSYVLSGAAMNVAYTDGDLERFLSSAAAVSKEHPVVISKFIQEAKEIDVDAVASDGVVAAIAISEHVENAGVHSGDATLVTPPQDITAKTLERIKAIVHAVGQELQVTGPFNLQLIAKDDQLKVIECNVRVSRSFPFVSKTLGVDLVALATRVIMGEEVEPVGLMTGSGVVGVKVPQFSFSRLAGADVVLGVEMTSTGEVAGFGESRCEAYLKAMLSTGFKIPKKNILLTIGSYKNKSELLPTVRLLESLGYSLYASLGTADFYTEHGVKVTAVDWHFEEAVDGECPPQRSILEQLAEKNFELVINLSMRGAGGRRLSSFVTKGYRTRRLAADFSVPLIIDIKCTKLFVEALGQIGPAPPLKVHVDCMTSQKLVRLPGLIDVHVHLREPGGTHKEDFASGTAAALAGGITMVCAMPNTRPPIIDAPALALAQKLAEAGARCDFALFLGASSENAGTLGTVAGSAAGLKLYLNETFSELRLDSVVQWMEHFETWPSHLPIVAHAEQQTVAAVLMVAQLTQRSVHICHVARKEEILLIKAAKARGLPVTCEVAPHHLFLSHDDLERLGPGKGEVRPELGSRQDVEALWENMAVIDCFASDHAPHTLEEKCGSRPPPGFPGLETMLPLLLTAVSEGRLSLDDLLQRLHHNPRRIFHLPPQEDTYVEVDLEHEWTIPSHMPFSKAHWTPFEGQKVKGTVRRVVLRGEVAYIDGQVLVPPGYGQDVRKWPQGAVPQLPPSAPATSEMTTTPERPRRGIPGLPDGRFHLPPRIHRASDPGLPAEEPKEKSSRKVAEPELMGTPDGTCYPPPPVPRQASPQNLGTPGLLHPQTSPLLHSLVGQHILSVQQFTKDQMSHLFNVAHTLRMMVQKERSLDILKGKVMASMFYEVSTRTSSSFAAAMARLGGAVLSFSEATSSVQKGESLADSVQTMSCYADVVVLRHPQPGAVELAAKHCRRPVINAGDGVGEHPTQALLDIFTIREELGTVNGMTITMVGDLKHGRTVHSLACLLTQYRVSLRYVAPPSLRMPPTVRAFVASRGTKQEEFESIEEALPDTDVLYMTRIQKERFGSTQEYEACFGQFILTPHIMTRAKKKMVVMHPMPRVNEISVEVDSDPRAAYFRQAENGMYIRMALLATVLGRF
Assay [2] has as its system L1210. Kind of assay: Uptake in L1210 cells at a concentration of 210 uM after 24 hr. To be noted: Mus musculus, L1210, 24 h.
For assay [3], the system named is L1210. Kind of assay: Inhibitory activity against murine L1210 cell growth at a concentration of 100 uM after 0h. Type of assay: functional, Mus musculus. The method, boiled down: (§1)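 Murine L1210 cells kept in DMEM with 10% FCS and L-glutamine and harvested in log phase. About 1×10^5 cells/mL held 24 h in depleted medium before drug or DMSO vehicle was added. Trypan blue-excluding cells counted by hemacytometer at 0, 24 and 48 h. Three flasks per concentration and six controls; reported as % survival versus control.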

The test system of assay [4] is L1210. Kind of assay: Inhibitory activity against murine L1210 cell growth at a concentration of 100 uM after 24 hr. Type of assay: functional, Mus musculus. Put shortly:
as §1

Assay [5] relates to L1210. Kind of assay: Inhibitory activity against murine L1210 cell growth at a concentration of 100 uM after 48 hr.
The test system of assay [6] is L1210. Kind of assay: Inhibitory activity against murine L1210 cell growth at a concentration of 250 uM after 0h. Type of assay: functional, Mus musculus. The method, boiled down:
as §1

Assay [7] deals with L1210. Kind of assay: Inhibitory activity against murine L1210 cell growth at a concentration of 250 uM after 24 hr. Type of assay: functional, Mus musculus. Put shortly:
as §1

Assay [8] has as its system L1210. Kind of assay: Inhibitory activity against murine L1210 cell growth at a concentration of 250 uM after 8 hr. Type of assay: functional, Mus musculus.

Molecule `CCOC(=O)C(CB(O)O)NC(N)=O` (stereo not drawn) returned a Ki in assay [1] of 5.07 µM. In the assay on L1210 [2], the Uptake at 210 µM is 0.09%.
`O=C(O)C[C@H](NC(=O)CP(=O)(O)O)C(=O)O` [PALA]: the Cell survival in the assay with L1210 [3] was determined as 96; in the assay with L1210 [4] it was 28; with L1210 [5], 22.
Take `NC(=O)BCCNC(CC(=O)O)C(=O)O` (stereo not drawn) [BOROCARBAMYLETHYL ASPARTATE]: the Cell survival is 114 in the assay on L1210 [6], 66 in the assay with L1210 [7] and 80 with L1210 [8].
